Assay results as given in ChEMBL document CHEMBL4765363, “Design, synthesis and biological evaluation of 4-aniline quinazoline derivatives conjugated with hydrogen sulfide (HS) donors as potent EGFR inhibitors against L858R resistance mutation” (Eur J Med Chem, 2020).

Legend:
[1] = tested on: Epidermal growth factor receptor (Homo sapiens), P00533 [L858R]; conditions: NCI-H3255, time 72.0 hrs
[2] = tested on: Epidermal growth factor receptor (Homo sapiens), P00533 [L858R,T790M]; conditions: BaF3, time 72.0 hrs
[3] = biological target: Epidermal growth factor receptor (Homo sapiens) (UniProt P00533); conditions: BaF3, time 72.0 hrs
[4] = biological target: Epidermal growth factor receptor (Mus musculus) (UniProt Q01279); conditions: BaF3, time 72.0 hrs
[5] = tested on: Epidermal growth factor receptor (Homo sapiens), P00533 [L858R]; conditions: BaF3, time 72.0 hrs
[6] = biological target: Epidermal growth factor receptor (Homo sapiens) (UniProt P00533); test: Inhibition of wild type EGFR in human A549 cells assessed as cell growth inhibition measured after 72 hrs by Celltiter-Glo luminescent cell viability assay; type: cell-based
Summary of the method: (§1)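 Cells seeded at 2500-3000 per well and exposed to test agents across a concentration series for 72 h. Viability read by CellTiter-Glo luminescence, normalized to DMSO controls. Mean of three independent measurements (standard error <20%); GI50 obtained by curve fitting. Single-concentration readout is proliferation rate at 10 µM.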

[7] = Induction of H2S generation in pH 7.4 PBS:acetone buffer at 20 uM measured after 2 hrs by NIR-HS probe based fluorescence spectrophotometric method; type: functional
Summary of the method: (§2)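 Compound at 20 µM incubated with NIR-HS (10 µM) in PBS:acetone 2:3 at 37 °C, sampled from 0 to 180 min (0, 5, 30, 60, 90, 120, 150, 180 min). Emission read at 723 nm (ex 670 nm). H2S quantified against a Na2S calibration curve (0-8 µM, same probe and conditions, 3 h, F/F0 at 723 nm).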

[8] = Induction of H2S generation in pH 7.4 PBS:acetone buffer at 10 to 200 uM measured after 3 hrs by NIR-HS probe based fluorescence spectrophotometric method; type: functional; conditions: dose 10-200 µM
Summary of the method: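 NIR-HS probe (10 µM) incubated with compound (0, 5, 10, 50, 100, 200 µM) in PBS:acetone 2:3 (pH 7.4) at 37 °C for 3 h. Fluorescence read at ex 670 / em 723 nm.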

NCI-H3255 [9] = test: Cell cycle arrest in human NCI-H3255 cells assessed as accumulation at S phase at 5 uM measured after 72 hrs by propidium iodide staining based flow cytometry (reference value: 36.26%); type: functional
Summary of the method: (§3)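 H3255 cells in 10% FBS/RPMI given DMSO or compound at 1, 5 or 10 µM for 72 h, then washed in cold PBS, fixed in 70% cold ethanol and held overnight at -20 °C. Stained with PI/RNase buffer for 15 min at room temperature, then analysed by flow cytometry with ModFit phase modelling.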

NCI-H3255 [10] = test: Cell cycle arrest in human NCI-H3255 cells assessed as accumulation at G2/M phase at 1 uM measured after 72 hrs by propidium iodide staining based flow cytometry (reference value: 10.18%); type: functional
Summary of the method: as §3

[11] = tested on: Epidermal growth factor receptor (Homo sapiens), P00533 [L858R]; test: Inhibition of EGFR L858R mutant in human NCI-H3255 cells assessed as cell growth inhibition measured after 72 hrs in presence of ZnCl2 by Celltiter-Glo luminescent cell viability assay; type: cell-based
NCI-H3255 [12] = test: Cell cycle arrest in human NCI-H3255 cells assessed as accumulation at G2/M phase at 5 uM measured after 72 hrs by propidium iodide staining based flow cytometry (reference value: 10.18%); type: functional
Summary of the method: as §3

NCI-H3255 [13] = test: Cell cycle arrest in human NCI-H3255 cells assessed as accumulation at G0/G1 phase at 5 uM measured after 72 hrs by propidium iodide staining based flow cytometry (reference value: 53.55%); type: functional
Summary of the method: as §3

HUVEC = test: Cytotoxicity against HUVEC assessed as reduction in cell viability measured after 72 hrs by Celltiter-Glo luminescent cell viability assay; type: cell-based; conditions: Homo sapiens
Summary of the method: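 Cells seeded at 2500-3000 per well, exposed to a range of compound concentrations for 72 h. Viability read by CellTiter-Glo luminescence. Data normalised to DMSO controls, given as the mean of three independent measurements, with IC50 obtained by curve fitting.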

[14] = tested on: Epidermal growth factor receptor (Homo sapiens), P00533 [L858R]; test: Inhibition of EGFR L858R mutant phosphorylation at Y1068 residue in human NCI-H3255 cells measured after 4 hrs by Western blot analysis; type: cell-based
Summary of the method: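 H3255 cells treated with a range of concentrations for 4 h, then lysed in cold RIPA containing 1% PMSF. Lysate protein quantified by BCA, separated by SDS-PAGE and transferred to PVDF. Blocked in 5% milk, probed with anti-phospho-EGFR (Y1068) and developed by ECL.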

NCI-H3255 [15] = test: Cell cycle arrest in human NCI-H3255 cells assessed as accumulation at S phase at 1 uM measured after 72 hrs by propidium iodide staining based flow cytometry (reference value: 36.26%); type: functional
Summary of the method: as §3

NCI-H3255 [16] = test: Cell cycle arrest in human NCI-H3255 cells assessed as accumulation at G0/G1 phase at 1 uM measured after 72 hrs by propidium iodide staining based flow cytometry (reference value: 53.55%); type: functional
Summary of the method: as §3

[17] = Induction of H2S generation in pH 7.4 PBS:acetone buffer at 20 uM measured within 1 hr by NIR-HS probe based fluorescence spectrophotometric method; type: functional
Summary of the method: as §2

[18] = tested on: Epidermal growth factor receptor (Homo sapiens), P00533 [C797S]; test: Inhibition of TEL-fused EGFR C797S mutant (unknown origin) transfected in mouse BaF3 cells assessed as reduction in cell proliferation incubated for 72 hrs by Celltiter-Glo luminescent cell viability assay; type: cell-based
Summary of the method: as §1

NCI-H3255 [19] = test: Cell cycle arrest in human NCI-H3255 cells assessed as accumulation at G2/M phase at 10 uM measured after 72 hrs by propidium iodide staining based flow cytometry (reference value: 10.18%); type: functional
Summary of the method: as §3

NCI-H3255 [20] = test: Cell cycle arrest in human NCI-H3255 cells assessed as accumulation at S phase at 10 uM measured after 72 hrs by propidium iodide staining based flow cytometry (reference value: 36.26%); type: functional
Summary of the method: as §3

NCI-H3255 [21] = test: Cell cycle arrest in human NCI-H3255 cells assessed as accumulation at G0/G1 phase at 10 uM measured after 72 hrs by propidium iodide staining based flow cytometry (reference value: 53.55%); type: functional
Summary of the method: as §3

NCI-H3255 [22] = test: Antiproliferative activity against human NCI-H3255 cells assessed as cell growth inhibition at 10 uM measured after 72 hrs by Celltiter-Glo luminescent cell viability assay relative to control; conditions: NCI-H3255, 72 h

Epidermal growth factor receptor (Homo sapiens), sequence (P00533 whole entry): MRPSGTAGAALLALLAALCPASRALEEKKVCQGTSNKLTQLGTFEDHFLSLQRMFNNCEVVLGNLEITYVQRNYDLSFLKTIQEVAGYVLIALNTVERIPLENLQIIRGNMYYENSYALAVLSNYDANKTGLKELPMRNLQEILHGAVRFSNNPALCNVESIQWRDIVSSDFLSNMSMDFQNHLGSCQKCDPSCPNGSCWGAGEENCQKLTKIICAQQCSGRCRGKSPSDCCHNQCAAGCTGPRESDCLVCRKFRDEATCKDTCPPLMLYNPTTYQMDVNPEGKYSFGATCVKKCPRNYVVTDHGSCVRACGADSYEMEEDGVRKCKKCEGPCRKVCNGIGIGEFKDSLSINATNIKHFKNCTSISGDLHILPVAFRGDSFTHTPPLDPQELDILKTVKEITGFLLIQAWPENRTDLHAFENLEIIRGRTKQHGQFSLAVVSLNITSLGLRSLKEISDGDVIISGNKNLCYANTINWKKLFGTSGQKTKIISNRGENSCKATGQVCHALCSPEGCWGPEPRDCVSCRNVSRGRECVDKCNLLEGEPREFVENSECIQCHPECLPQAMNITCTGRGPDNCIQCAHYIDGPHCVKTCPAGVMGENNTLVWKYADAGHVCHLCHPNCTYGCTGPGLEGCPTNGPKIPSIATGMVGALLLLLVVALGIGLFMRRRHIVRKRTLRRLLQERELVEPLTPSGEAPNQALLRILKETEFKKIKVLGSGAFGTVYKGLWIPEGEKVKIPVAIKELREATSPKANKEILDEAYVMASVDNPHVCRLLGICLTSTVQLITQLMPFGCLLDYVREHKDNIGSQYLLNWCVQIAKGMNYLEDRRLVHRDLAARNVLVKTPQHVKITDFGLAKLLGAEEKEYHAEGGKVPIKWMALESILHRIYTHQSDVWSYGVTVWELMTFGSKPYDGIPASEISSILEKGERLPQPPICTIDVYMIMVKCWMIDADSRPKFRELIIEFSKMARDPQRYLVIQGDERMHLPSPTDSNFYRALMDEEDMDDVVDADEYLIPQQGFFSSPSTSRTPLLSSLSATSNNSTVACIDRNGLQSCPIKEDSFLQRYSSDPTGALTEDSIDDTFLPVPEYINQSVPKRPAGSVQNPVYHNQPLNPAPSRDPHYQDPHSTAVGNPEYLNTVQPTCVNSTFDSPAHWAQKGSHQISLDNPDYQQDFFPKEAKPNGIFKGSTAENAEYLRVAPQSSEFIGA
Epidermal growth factor receptor (Mus musculus), sequence (Q01279 whole entry): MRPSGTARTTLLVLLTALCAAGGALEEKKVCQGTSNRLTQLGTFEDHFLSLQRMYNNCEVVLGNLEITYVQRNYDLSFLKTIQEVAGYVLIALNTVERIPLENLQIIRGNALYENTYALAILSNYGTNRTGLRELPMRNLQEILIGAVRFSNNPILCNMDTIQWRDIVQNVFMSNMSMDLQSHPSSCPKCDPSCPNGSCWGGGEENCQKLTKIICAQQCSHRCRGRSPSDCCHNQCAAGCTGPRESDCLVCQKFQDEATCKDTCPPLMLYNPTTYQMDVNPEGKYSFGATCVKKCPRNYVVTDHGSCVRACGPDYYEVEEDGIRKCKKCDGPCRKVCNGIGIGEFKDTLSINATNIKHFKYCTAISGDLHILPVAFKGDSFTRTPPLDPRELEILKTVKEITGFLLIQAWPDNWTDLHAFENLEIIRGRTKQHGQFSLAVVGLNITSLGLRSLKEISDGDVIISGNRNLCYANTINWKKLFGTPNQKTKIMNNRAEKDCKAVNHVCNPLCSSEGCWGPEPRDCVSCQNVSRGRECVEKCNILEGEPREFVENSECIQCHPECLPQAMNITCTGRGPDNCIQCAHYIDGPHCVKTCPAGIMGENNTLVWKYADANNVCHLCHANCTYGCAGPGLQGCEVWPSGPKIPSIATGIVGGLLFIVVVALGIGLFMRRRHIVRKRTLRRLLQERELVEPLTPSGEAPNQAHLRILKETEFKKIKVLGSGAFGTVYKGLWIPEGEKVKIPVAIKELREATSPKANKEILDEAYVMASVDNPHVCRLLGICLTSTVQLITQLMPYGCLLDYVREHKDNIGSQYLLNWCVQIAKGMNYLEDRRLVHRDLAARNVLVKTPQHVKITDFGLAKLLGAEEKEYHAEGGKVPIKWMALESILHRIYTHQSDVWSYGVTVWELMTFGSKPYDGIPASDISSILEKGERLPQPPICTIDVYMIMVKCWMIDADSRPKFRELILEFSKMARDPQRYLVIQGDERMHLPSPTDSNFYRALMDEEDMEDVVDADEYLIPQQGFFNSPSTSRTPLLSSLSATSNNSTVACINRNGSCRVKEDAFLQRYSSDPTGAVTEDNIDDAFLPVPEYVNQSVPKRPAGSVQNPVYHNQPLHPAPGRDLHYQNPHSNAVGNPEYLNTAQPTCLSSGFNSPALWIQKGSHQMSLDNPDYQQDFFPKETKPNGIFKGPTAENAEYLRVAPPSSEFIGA
Epidermal growth factor receptor (Homo sapiens), P00533 [L858R], sequence (P00533 whole entry L858R): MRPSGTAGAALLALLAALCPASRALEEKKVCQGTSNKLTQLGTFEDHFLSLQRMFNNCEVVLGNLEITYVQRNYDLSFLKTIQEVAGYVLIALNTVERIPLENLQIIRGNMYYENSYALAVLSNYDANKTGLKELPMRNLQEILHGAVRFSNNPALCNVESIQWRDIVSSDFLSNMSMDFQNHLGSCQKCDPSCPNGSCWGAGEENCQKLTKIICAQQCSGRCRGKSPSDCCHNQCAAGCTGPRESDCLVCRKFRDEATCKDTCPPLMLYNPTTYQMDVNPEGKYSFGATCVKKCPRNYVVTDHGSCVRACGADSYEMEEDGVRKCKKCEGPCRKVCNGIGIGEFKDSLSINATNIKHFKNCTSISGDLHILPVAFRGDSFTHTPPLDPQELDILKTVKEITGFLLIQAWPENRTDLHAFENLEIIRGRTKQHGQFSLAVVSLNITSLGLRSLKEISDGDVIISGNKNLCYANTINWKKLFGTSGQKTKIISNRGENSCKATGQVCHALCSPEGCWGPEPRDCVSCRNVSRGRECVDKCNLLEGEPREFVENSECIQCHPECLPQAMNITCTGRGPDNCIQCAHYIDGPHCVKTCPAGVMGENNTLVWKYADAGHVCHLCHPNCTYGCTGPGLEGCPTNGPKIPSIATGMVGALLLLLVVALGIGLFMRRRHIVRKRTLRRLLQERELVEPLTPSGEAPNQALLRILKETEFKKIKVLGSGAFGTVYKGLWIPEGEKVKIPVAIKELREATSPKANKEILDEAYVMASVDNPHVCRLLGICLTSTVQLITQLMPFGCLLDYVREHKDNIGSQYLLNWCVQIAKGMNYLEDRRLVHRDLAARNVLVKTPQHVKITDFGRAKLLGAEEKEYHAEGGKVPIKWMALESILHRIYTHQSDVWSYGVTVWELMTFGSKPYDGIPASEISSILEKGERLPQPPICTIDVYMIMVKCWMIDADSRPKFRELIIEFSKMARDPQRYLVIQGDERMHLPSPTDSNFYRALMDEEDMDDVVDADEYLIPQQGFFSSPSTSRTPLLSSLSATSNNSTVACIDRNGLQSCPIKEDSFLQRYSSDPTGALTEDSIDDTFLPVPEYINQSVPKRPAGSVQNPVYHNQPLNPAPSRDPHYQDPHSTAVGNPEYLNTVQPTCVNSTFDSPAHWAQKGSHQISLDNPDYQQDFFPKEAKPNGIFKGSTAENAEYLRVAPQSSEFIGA
Epidermal growth factor receptor (Homo sapiens), P00533 [L858R,T790M], sequence (P00533 whole entry T790M/L858R, looked up): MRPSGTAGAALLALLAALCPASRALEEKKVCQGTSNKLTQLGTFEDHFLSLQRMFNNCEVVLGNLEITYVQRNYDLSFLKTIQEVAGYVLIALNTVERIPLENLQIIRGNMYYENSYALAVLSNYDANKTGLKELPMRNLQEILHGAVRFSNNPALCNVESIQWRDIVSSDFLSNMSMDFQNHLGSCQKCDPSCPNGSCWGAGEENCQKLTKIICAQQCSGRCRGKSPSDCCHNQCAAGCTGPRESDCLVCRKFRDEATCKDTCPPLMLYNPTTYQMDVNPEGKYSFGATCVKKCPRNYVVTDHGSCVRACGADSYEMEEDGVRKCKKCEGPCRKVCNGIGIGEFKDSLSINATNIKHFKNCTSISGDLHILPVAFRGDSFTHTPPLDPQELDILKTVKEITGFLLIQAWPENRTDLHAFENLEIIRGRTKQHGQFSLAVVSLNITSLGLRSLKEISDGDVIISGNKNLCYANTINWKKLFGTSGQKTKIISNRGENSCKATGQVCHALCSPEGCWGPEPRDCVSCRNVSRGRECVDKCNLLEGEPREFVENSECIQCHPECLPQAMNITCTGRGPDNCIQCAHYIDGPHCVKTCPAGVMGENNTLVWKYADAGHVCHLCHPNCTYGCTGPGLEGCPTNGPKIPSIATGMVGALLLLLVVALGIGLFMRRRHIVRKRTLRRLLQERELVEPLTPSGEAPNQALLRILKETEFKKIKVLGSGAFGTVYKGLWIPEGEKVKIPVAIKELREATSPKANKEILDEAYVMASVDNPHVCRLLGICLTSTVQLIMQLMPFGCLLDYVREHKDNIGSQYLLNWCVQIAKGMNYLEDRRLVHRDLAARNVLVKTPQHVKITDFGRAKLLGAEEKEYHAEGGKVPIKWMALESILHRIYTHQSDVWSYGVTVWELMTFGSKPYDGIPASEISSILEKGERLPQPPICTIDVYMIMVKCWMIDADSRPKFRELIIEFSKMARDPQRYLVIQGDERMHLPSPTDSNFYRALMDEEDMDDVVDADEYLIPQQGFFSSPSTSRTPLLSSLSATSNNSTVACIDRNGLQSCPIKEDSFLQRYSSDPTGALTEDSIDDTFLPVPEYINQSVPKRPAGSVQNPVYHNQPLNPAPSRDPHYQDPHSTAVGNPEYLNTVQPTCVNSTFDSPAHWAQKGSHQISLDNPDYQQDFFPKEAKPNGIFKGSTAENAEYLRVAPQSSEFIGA

Structure (SMILES) | GI50 [1] [nM] | GI50 [2] [µM] | GI50 [3] [µM] | GI50 [4] [µM] | GI50 [5] [nM] | GI50 [6] [µM] | further results
COc1cc2c(Nc3ccc(F)c(Cl)c3)ncnc2cc1OCCCOc1ccc(-c2cssc2=S)cc1 | > 10000 | > 10 | > 10 | > 10 | 270 | > 10 | –
O=C(COc1ccc(-c2cssc2=O)cc1)Nc1ccc2ncnc(Nc3ccc(F)c(Cl)c3)c2c1 | 4360 | 3.16 | 2.49 | 4.27 | 290 | > 10 | Drug metabolism [7]: Metabolite detected; Drug metabolism [8]: Metabolite detected
COc1cc2c(Nc3ccc(Br)cc3)ncnc2cc1OCCCOc1ccc(-c2cssc2=S)cc1 | 1410 | > 10 | 9.56 | 9.23 | 250 | > 10 | –
COc1cc2c(Nc3ccc([N+](=O)[O-])cc3)ncnc2cc1OCCCOc1ccc(-c2cssc2=S)cc1 | 1870 | > 10 | 4.08 | 3.79 | 600 | > 10 | –
C=CCSSCCC(=O)OCCCOc1cc2ncnc(Nc3cccc(Br)c3)c2cc1OC | 787 | 6.03 | > 10 | > 10 | 8 | > 10 | Activity (NCI-H3255 [9]): 10.23%; Activity (NCI-H3255 [10]): 5.19%; Drug metabolism [8]: Metabolite detected; GI50 [11]: 303 nM; Activity (NCI-H3255 [12]): 4.89%; Activity (NCI-H3255 [13]): 84.88%; IC50 (HUVEC): > 10 µM; inhibition [14]: Dose-dependent effect; Activity (NCI-H3255 [15]): 34.49%; Activity (NCI-H3255 [16]): 60.32%; Drug metabolism [17]: Metabolite detected; GI50 [18]: 6.9 nM; Activity (NCI-H3255 [19]): 2.66%; Activity (NCI-H3255 [20]): 8.73%; Activity (NCI-H3255 [21]): 88.61%
C=CCCSSCC(=O)Nc1ccc2ncnc(Nc3cccc(C(F)(F)F)c3)c2c1 | – | – | – | – | – | > 10 | –
COc1cc2c(Nc3cccc(C(F)(F)F)c3)ncnc2cc1OCCCOc1ccc(-c2cssc2=S)cc1 | 7470 | 1.65 | 1.98 | 3.79 | 380 | > 10 | –
COc1ccc(Nc2ncnc3cc(OCCCOc4ccc(-c5cssc5=S)cc4)c(OC)cc23)cc1OC | 8580 | 6.35 | 3.39 | 2.65 | 830 | > 10 | Drug metabolism [7]: Metabolite detected; Drug metabolism [8]: Metabolite detected
C=CCCSSCC(=O)Nc1ccc2ncnc(Nc3ccc(F)c(Cl)c3)c2c1 | 349 | > 10 | > 10 | > 10 | 12 | > 10 | –
C=CC(=O)Nc1cc(Nc2nccc(-c3cn(C)c4ccccc34)n2)c(OC)cc1N(C)CCN(C)C [OSIMERTINIB] | – | – | – | – | – | – | IC50 (HUVEC): 7.28 µM
O=C(COc1ccc(-c2cssc2=O)cc1)Nc1ccc2ncnc(Nc3cccc(Br)c3)c2c1 | – | – | – | – | – | > 10 | –
[Cl-].[Cl-].[Zn+2] [ZINC CHLORIDE] | – | – | – | – | – | – | Cell proliferation rate % at 10 µM (NCI-H3255 [22]): 54%
COc1cc2c(Nc3cccc(Br)c3)ncnc2cc1OCCCOc1ccc(-c2cssc2=S)cc1 | 2400 | > 10 | 3.06 | 9.23 | 120 | > 10 | –
O=C(COc1ccc(-c2cssc2=O)cc1)Nc1ccc2ncnc(Nc3cccc(C(F)(F)F)c3)c2c1 | – | – | – | – | – | > 10 | –
C=CCCSSCC(=O)Nc1ccc2ncnc(Nc3cccc(Br)c3)c2c1 | 520 | > 10 | > 10 | > 10 | 11 | > 10 | –
C=CCSSCCC(=O)OCCCOc1cc2ncnc(Nc3ccc(Br)cc3)c2cc1OC | 1350 | > 10 | 2.34 | 3.91 | 58 | > 10 | –
